Legend:
[1] = Inhibition of bovine brain tubulin polymerization after 20 mins by turbidimetric analysis; design: species or system Bos taurus
Method in brief: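 Bovine brain tubulin 10 µM (1 mg/mL) in 0.8 M monosodium glutamate pH 6.6, 4% DMSO, with varying compound, preincubated 15 min at 30 °C. Chilled, GTP added to 0.4 mM, then temperature jumped 0→30 °C. Turbidity followed at 350 nm for 30 min.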

DU-145 = assay: Cytotoxicity against human DU145 cells after 48 hrs by SRB assay; format: functional; conditions: DU-145, 48 h
Method in brief: (§1)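 Cells in 5% FBS/RPMI1640 with 1% gentamicin, plated and grown 24 h, then given serial compound dilutions for 48 h. Fixed with trichloroacetic acid, stained with sulforhodamine B, read by optical density.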

SK-OV-3 = assay: Cytotoxicity against human SKOV3 cells after 48 hrs by SRB assay; format: functional; conditions: SK-OV-3, 48 h; method in brief: as §1
NCI-H460 = assay: Cytotoxicity against human NCI-H460 cells after 48 hrs by SRB assay; format: functional; conditions: NCI-H460, 48 h; method in brief: as §1
Tubulin (Homo sapiens) [2] = target: T1, Tubulin (Homo sapiens) (UniProt P68371+Q9H4B7+P0DPH7+P68366+Q13509+Q71U36+P04350+Q3ZCM7+P07437+P68363+Q9BQE3+Q6PEY2+Q13885+Q9BVA1+Q9BUF5); assay: Displacement of [3H]colchicine from tubulin (unknown origin) at 5 uM after 10 mins by scintillation counting analysis; format: protein-complex assay
Method in brief: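 Mixtures: 1.0 µM tubulin, 5.0 µM [3H]colchicine, 5% DMSO, inhibitor 5.0 µM, with 1.0 M monosodium glutamate pH 6.6, 0.5 mg/mL BSA, 0.1 M glucose-1-phosphate, 1.0 mM MgCl2, 1.0 mM GTP. 10 min at 37 °C, stopped with ice-cold water, filtered on DEAE-cellulose, scintillation counted. Percent inhibition versus no-inhibitor control.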

Tubulin (Homo sapiens) [3] = target: T1, Tubulin (Homo sapiens); assay: Displacement of [3H]colchicine from tubulin (unknown origin) at 1 uM after 10 mins by scintillation counting analysis; format: protein-complex assay
Method in brief: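 Tubulin 1.0 µM incubated 10 min at 37 °C with 5.0 µM [3H]colchicine, 5% (v/v) DMSO and inhibitor at 1.0 µM, in 1.0 M monosodium glutamate pH 6.6, 0.5 mg/mL BSA, 0.1 M glucose-1-phosphate, 1.0 mM MgCl2, 1.0 mM GTP. Stopped with ice-cold water, DEAE-cellulose filter stacks, scintillation counting next day; percent inhibition versus no-inhibitor control.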

Row | SMILES | IC50 [1] | GI50 (DU-145) | GI50 (SK-OV-3) | GI50 (NCI-H460) | inhibition (Tubulin (Homo sapiens) [2]) | inhibition (Tubulin (Homo sapiens) [3])
1 | COc1ccc2c(C(=O)c3cc([N+](=O)[O-])cc([N+](=O)[O-])c3)c(-c3ccc(OC)c(O)c3)[nH]c2c1 | > 20 µM | 5.52 µM | 4.35 µM | 4.08 µM |  | 
2 | COc1ccc(/C=C\c2cc(OC)c(OC)c(OC)c2)cc1O [COMBRETASTATIN A4] |  | 0.00484 µM | 0.00533 µM | 0.00449 µM |  | 
3 | COc1ccc2c(C(=O)c3cccc([N+](=O)[O-])c3)c(-c3ccc(OC)c(O)c3)[nH]c2c1 | 19 µM | 7.11 µM | 2.65 µM | 15.7 µM | 21% | 
4 | COc1ccc(-c2[nH]c3cc(OC)c(OC)c(OC)c3c2C(=O)c2cc(OC)c(OC)c(OC)c2)cc1O | > 20 µM | 28.3 µM | 25.1 µM | 41.8 µM |  | 
5 | COc1ccc2c(C(=O)c3ccc([N+](=O)[O-])cc3)c(-c3ccc(OC)c(O)c3)[nH]c2c1 | > 20 µM | 8.16 µM | 21.1 µM | 16.8 µM |  | 
6 | COc1ccc(-c2[nH]c3c(O)c(OC)ccc3c2C(=O)c2cc(OC)c(OC)c(OC)c2)cc1 | 1 µM | 0.309 µM | 0.264 µM | 0.177 µM | 85% | 51%
7 | COc1ccc2c(C(=O)c3cc(F)c(F)c(F)c3)c(-c3ccc(OC)c(O)c3)[nH]c2c1 | 7.5 µM | 10 µM | 19.8 µM | 5.54 µM | 26% | 
8 | COc1ccc2c(C(=O)c3cc(C(F)(F)F)cc(C(F)(F)F)c3)c(-c3ccc(OC)c(O)c3)[nH]c2c1 | 3.1 µM | 3.01 µM | 1.45 µM | 2.86 µM | 26% | 
9 | COc1ccc2c(C(=O)c3cccc(OC(F)(F)F)c3)c(-c3ccc(OC)c(O)c3)[nH]c2c1 | 3.7 µM | 2.99 µM | 0.283 µM | 3.57 µM | 19% | 
10 | COc1ccc(-c2[nH]c3cc(O)ccc3c2C(=O)c2cc(OC)c(OC)c(OC)c2)cc1O | > 20 µM | 3.4 µM | 2.17 µM | 2.91 µM |  | 
11 | COc1ccc2c(C(=O)c3ccc(OC(F)(F)F)cc3)c(-c3ccc(OC)c(O)c3)[nH]c2c1 | > 20 µM | 3.21 µM | 3.05 µM | 2.35 µM |  | 
12 | COc1ccc2c(C(=O)c3ccc(F)cc3)c(-c3ccc(OC)c(O)c3)[nH]c2c1 | > 20 µM | 10 µM | 15 µM | 49.6 µM |  | 
13 | COc1ccc(-c2[nH]c3c(OC)c(OC)ccc3c2C(=O)c2cc(OC)c(OC)c(OC)c2)cc1O | 1.1 µM | 0.0181 µM | 0.0119 µM | 0.992 µM | 67% | 31%

Source: ChEMBL document CHEMBL2440086 (Bioorg Med Chem, 2013)
